Experimental data published in article PMC3103189 (Journal of Medicinal Chemistry, 2011).
Marks after values point to notes of the source that are not given here.

Columns and labels:
[1] = tested on: panel of Gram-positive and Gram-negative bacteria; assay: MIC, summary statements over the panel; format: cell-based; details: read-out: MICs for the tetracycline-susceptible strains
In short: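 Broth microdilution MIC in liquid medium following CLSI methods. Medium was cation-adjusted Mueller Hinton broth, prepared fresh and held at 4 °C before testing, with defibrinated horse blood added as appropriate. Runs were accepted when comparator antibiotics fell within recommended quality-control ranges for the appropriate ATCC quality-control strains.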

[2] = tested on: H. influenzae clinical isolates (n = 11); assay: MIC50/MIC90 analysis, clinical isolates; format: cell-based, Haemophilus influenzae; details: n = 11 clinical isolates
[3] = tested on: S. aureus ATCC 13709 (Smith); assay: Mouse septicemia model, IV efficacy; format: in vivo; details: IV 1 h postchallenge, survival after 48 h
[4] = for Clobs / Vzobs: Sprague−Dawley rats, 1 mg/kg IV and 10 mg/kg PO, sterile water
[5] = tested on: S. aureus clinical isolates (n = 31); assay: MIC50/MIC90 analysis, clinical isolates; format: cell-based, Staphylococcus aureus; details: n = 31 clinical isolates
[6] = tested on: S. pneumoniae clinical isolates (n = 19); assay: MIC50/MIC90 analysis, clinical isolates; format: cell-based, Streptococcus pneumoniae; details: n = 19 clinical isolates
[7] = tested on: E. coli S30 extract system (coupled transcription/translation); format: biochemical; details: relative to tetracycline
[8] = tested on: E. coli clinical isolates (n = 20); assay: MIC50/MIC90 analysis, clinical isolates; format: cell-based, Escherichia coli; details: n = 20 clinical isolates
[9] = cited from earlier work

MIC range H. influenzae [2] | Clobs [4] | Vzobs [4] | MIC range S. aureus [5] | SMILES | further results
 |  |  |  | CN(C)[C@@H]1C(O)=C(C(N)=O)C(=O)[C@@]2(O)C(O)=C3C(=O)c4c(O)cncc4C[C@H]3C[C@@H]12.Cl.Cl [20a, 6-Demethyl-6-deoxy-8-azatetracycline Dihydrochloride] | MIC [1]: 0.25 to 1 µg/mL
0.063−4 μg/mL | 15.3 mL/min/kg | 4.177 L/kg | ≤0.016−32 μg/mL | CN(C)c1ncc(O)c2c1C[C@H]1C[C@H]3[C@H](N(C)C)C(O)=C(C(N)=O)C(=O)[C@@]3(O)C(O)=C1C2=O.Cl.Cl [20f, 6-Demethyl-6-deoxy-7-(dimethylamino)-8-azatetracycline Dihydrochloride] | S. aureus PD50 [3]: <0.30 ^b mg/kg; MIC range S. pneumoniae [6]: ≤0.016−8 μg/mL
 |  |  |  | CN(C)[C@@H]1C(O)=C(C(N)=O)C(=O)[C@@]2(O)C(O)=C3C(=O)c4c(O)c(N)nc(Cl)c4C[C@H]3C[C@@H]12 [20j, 9-Amino-7-chloro-6-demethyl-6-deoxy-8-azatetracycline] | fold more potent than tetracycline in transcription/translation assay [7]: about 2 fold
 |  |  |  | CN(C)[C@@H]1C(O)=C(C(N)=O)C(=O)[C@@]2(O)C(O)=C3C(=O)c4c(O)c(N)nc(F)c4C[C@H]3C[C@@H]12.Cl.Cl [20k, 9-Amino-6-demethyl-6-deoxy-7-fluoro-8-azatetracycline Dihydrochloride] | fold more potent than tetracycline in transcription/translation assay [7]: about 2 fold
0.25−2 μg/mL | 3.37 mL/min/kg | 1.256 L/kg | 0.063−4 μg/mL | CN(C)CC(C)(C)CNc1nc(Cl)c2c(c1O)C(=O)C1=C(O)[C@]3(O)C(=O)C(C(N)=O)=C(O)[C@@H](N(C)C)[C@@H]3C[C@@H]1C2.Cl [24l, 7-Chloro-6-demethyl-6-deoxy-9-[[3-(dimethylamino)-2,2-dimethylpropyl]amino]-8-azatetracycline Trihydrochloride] | MIC range E. coli [8]: 0.5−8 μg/mL; fold lower clearance than the other three compounds ([4]; Sprague-Dawley, rat, in vivo): 5 fold; MIC range S. pneumoniae [6]: ≤0.016−0.063 μg/mL
 |  |  |  | CN(C)[C@@H]1C(O)=C(C(N)=O)C(=O)[C@@]2(O)C(O)=C3C(=O)c4c(O)cccc4[C@@](C)(O)[C@H]3C[C@@H]12 [tetracycline] | oral bioavailability in humans [9]: 50−70%
0.25−1 μg/mL | 15.5 mL/min/kg | 6.119 L/kg | ≤0.016−1 μg/mL | CN(C)c1cc(NC(=O)CNC(C)(C)C)c(O)c2c1C[C@H]1C[C@H]3[C@H](N(C)C)C(O)=C(C(N)=O)C(=O)[C@@]3(O)C(O)=C1C2=O [tigecycline, reference compound] | MIC range E. coli [8]: 0.125−2 μg/mL
